Source: ChEMBL document CHEMBL1641417, “Cytotoxicity and topoisomerase I/II inhibition of glycosylated 2-phenyl-indoles, 2-phenyl-benzo[b]thiophenes and 2-phenyl-benzo[b]furans” (Bioorg Med Chem, 2011)
Active and inactive are the calls of the source. The calls are words filed in the database; no cut-off is given here.

Legend:
[1] = test system: HepG2; assay: Cytotoxicity against human HepG2 cells assessed as cell viability at 25 uM after 24 hrs by MTS assay; format: functional; conditions: HepG2, 24 h, read-out: Activity
[2] = target: T1, DNA topoisomerase 1 (Homo sapiens) (UniProt P11387); assay: Inhibition of human recombinant DNA topoisomerase 1-mediated DNA cleavage assessed as decrease in relaxation of supercoiled plasmid substrate DNA at 100 uM after 30 mins by agarose gel electrophoresis
T1 sequence (whole entry): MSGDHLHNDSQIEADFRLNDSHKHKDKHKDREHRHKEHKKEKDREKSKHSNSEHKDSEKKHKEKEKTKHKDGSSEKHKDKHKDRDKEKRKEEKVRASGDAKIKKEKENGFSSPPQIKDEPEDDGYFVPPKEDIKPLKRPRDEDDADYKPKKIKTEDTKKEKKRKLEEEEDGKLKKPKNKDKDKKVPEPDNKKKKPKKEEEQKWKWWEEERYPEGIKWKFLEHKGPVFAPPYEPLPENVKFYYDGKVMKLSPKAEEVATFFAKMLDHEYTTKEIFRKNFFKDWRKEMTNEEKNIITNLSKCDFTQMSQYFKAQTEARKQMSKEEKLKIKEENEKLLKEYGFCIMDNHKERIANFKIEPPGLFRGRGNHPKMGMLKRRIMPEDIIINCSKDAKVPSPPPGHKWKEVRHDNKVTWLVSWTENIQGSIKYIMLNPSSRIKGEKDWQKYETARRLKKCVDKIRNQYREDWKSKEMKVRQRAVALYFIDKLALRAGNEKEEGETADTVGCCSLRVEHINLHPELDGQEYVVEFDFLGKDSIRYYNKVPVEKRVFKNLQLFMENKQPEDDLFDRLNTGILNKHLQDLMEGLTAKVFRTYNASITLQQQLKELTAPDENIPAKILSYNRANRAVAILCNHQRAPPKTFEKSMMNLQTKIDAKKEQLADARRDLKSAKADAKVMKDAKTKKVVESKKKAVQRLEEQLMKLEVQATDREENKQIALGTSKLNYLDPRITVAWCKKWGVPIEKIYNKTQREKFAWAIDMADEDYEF

[3] = target: DNA topoisomerase 2-alpha (Homo sapiens) (UniProt P11388); assay: Inhibition of human recombinant DNA topoisomerase 2alpha-mediated DNA cleavage assessed as decrease in relaxation of supercoiled plasmid substrate DNA at 100 uM after 30 mins by agarose gel electrophoresis
[4] = test system: MCF7; assay: Cytotoxicity against human MCF7 cells after 72 hrs by MTS assay; conditions: MCF7, 72 h
[5] = test system: HT-29; assay: Cytotoxicity against human HT-29 cells after 72 hrs by MTS assay; conditions: HT-29, 72 h
[6] = test system: HepG2; assay: Cytotoxicity against human HepG2 cells after 72 hrs by MTS assay; conditions: HepG2, 72 h
[7] = test system: Nucleic Acid; assay: Binding affinity to DNA by ethidium bromide staining-based FID assay; design: concentration or dose not given beside the values
[8] = test system: MCF7; assay: Cytotoxicity against human MCF7 cells at 25 uM after 72 hrs by MTS assay
[9] = test system: HT-29; assay: Cytotoxicity against human HT-29 cells at 25 uM after 72 hrs by MTS assay
[10] = test system: HepG2; assay: Cytotoxicity against human HepG2 cells at 25 uM after 72 hrs by MTS assay
[11] = test system: MCF7; assay: Cytotoxicity against human MCF7 cells assessed as cell viability at 25 uM after 72 hrs by MTS assay; conditions: MCF7, 72 h
[12] = test system: HT-29; assay: Cytotoxicity against human HT-29 cells assessed as cell viability at 25 uM after 72 hrs by MTS assay; conditions: HT-29, 72 h
[13] = test system: MCF7; assay: Cytotoxicity against human MCF7 cells assessed as cell viability at 100 uM after 72 hrs by MTS assay; conditions: MCF7, 72 h
[14] = test system: HT-29; assay: Cytotoxicity against human HT-29 cells assessed as cell viability at 100 uM after 72 hrs by MTS assay; conditions: HT-29, 72 h
[15] = test system: HepG2; assay: Cytotoxicity against human HepG2 cells assessed as cell viability at 100 uM after 72 hrs by MTS assay; conditions: HepG2, 72 h
[16] = Cytotoxicity against human CRL7761 cells after 3 days by MTS assay; format: cell-based; conditions: 72 h
Method in brief: (§1)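 Non-tumour cells were CRL-7761 human skin, Vero monkey kidney (DMEM high glucose, 5% FBS, 10 mM HEPES) and NIH/3T3 mouse (DMEM, 10% calf serum). Cells were seeded, left 24 h, then switched to serum-free DMEM-F12 with albumin, transferrin and insulin, with or without compound. Exposure was 3 days at 37 °C.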

[17] = test system: Vero; assay: Cytotoxicity against african green monkey Vero cells after 3 days by MTS assay; format: cell-based; conditions: Chlorocebus sabaeus, 72 h; method in brief: as §1
[18] = Cytotoxicity against mouse NIH/3T3 cells after 3 days by MTS assay; format: cell-based; conditions: NIH3T3, 72 h; method in brief: as §1
[19] = target: DNA topoisomerase 2-alpha (Homo sapiens) (UniProt P11388); assay: Inhibition of human recombinant DNA topoisomerase 2alpha-mediated DNA cleavage assessed as decrease in relaxation of supercoiled plasmid substrate DNA at 20 uM after 30 mins by agarose gel electrophoresis

Sequence of DNA topoisomerase 2-alpha (Homo sapiens) (P11388 whole entry): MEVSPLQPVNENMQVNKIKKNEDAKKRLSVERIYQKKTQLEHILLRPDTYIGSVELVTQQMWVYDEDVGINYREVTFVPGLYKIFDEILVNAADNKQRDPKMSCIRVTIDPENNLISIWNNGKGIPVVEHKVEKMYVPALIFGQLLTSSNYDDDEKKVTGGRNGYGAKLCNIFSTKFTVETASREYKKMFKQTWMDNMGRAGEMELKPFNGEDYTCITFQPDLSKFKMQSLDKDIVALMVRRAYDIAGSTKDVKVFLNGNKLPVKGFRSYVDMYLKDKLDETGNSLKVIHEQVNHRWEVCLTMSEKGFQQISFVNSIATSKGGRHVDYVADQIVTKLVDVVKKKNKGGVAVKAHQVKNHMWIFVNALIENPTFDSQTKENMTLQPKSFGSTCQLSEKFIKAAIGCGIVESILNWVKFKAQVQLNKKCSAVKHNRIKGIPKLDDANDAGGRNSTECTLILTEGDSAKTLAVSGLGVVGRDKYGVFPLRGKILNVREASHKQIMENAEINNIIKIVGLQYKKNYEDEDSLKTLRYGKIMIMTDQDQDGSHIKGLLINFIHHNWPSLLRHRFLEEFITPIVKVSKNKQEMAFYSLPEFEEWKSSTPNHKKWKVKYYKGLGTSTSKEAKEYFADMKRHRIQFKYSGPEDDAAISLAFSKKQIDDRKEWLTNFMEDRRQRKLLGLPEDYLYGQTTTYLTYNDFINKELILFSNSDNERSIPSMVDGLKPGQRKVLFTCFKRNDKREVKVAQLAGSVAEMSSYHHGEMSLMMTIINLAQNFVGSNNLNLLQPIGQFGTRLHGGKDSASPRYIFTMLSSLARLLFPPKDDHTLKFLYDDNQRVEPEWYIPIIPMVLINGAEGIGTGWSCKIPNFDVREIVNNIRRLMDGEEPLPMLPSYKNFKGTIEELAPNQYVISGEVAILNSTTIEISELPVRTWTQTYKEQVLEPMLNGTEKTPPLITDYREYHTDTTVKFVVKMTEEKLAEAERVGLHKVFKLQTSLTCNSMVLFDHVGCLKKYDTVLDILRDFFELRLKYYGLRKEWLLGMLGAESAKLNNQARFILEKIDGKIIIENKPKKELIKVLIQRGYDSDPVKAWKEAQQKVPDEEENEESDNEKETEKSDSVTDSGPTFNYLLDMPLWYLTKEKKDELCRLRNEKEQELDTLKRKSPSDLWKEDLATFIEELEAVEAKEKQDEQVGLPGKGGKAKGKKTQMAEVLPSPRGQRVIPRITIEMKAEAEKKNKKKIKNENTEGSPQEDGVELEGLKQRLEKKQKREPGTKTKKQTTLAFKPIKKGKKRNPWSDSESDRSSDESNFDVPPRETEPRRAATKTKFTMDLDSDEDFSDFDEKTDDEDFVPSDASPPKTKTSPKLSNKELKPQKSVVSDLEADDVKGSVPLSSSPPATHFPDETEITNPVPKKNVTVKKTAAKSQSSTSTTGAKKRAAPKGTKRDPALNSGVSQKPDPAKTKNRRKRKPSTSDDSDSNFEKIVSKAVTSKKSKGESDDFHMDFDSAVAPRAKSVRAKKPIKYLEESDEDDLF

inhibition [2] [%]	inhibition [3] [%]	Activity [7] [%]	inhibition [19]	Structure (SMILES)	viability at 25 µM [1] [%]	IC50 [4] [µM]	IC50 [5] [µM]	IC50 [6] [µM]	Activity [8] [%]	Activity [9] [%]	Activity [10] [%]	viability at 25 µM [11] [%]	viability at 25 µM [12] [%]	viability at 100 µM [13] [%]	viability at 100 µM [14] [%]	viability at 100 µM [15] [%]	IC50 [16] [µM]	IC50 [17] [µM]	IC50 [18] [µM]
32.2	22.2	73.6		C[C@@H]1O[C@@H](OCC#Cc2c(-c3ccccc3)sc3ccccc23)C[C@H](N)[C@H]1O	2	15.8	10.9	17.2	100	100	100	2	< 1						
				Ic1c(-c2ccccc2)[nH]c2ccccc12										103	91	91			
36.9	5.8	67.5		C[C@@H]1O[C@@H](OCC#Cc2c(-c3ccccc3)sc3ccccc23)C[C@H](N)[C@@H]1O	< 1	7.1	2.6	6	100	100	100	< 1	< 1				22.2	9.4	5.7
				OCC#Cc1c(-c2ccccc2)oc2ccccc12	88							86	86	2	< 1	< 1			
25.5	5.5	50.5		C[C@@H]1O[C@@H](OCC#Cc2c(-c3ccccc3)oc3ccccc23)C[C@H](N)[C@H]1O	< 1	5.4	6.5	7.7	100	100	100	< 1	< 1				> 25	10.6	6.5
20.2	0	68.5		C[C@@H]1O[C@@H](OCC#Cc2c(-c3ccccc3)oc3ccccc23)CC[C@@H]1N	< 1	10.3	6.5	7.9	100	100	100	< 1	< 1				> 25	10.9	3.7
				C#CCO[C@H]1C[C@H](N)[C@@H](O)[C@H](C)O1										123	91	105			
				Cc1ccc(S(=O)(=O)n2c(-c3ccccc3)c(I)c3ccccc32)cc1										114	82	90			
				OCC#Cc1c(-c2ccccc2)sc2ccccc12	97							90	68	37	8	17			
8.2	55.5	76.5	inactive	C[C@@H]1O[C@@H](OCC#Cc2c(-c3ccccc3)[nH]c3ccccc23)C[C@H](N)[C@H]1O	< 1	17.3	19.3	16.2	100		100	2	7						
				Ic1c(-c2ccccc2)oc2ccccc12										128	97	84			
				c1ccc(-c2cc3ccccc3[nH]2)cc1 [2-PHENYL-1H-INDOLE]										72	75	71			
				OCC#Cc1c(-c2ccccc2)[nH]c2ccccc12	87				100	100	100	121	81	109	79	87			
				c1ccc(-c2cc3ccccc3o2)cc1										107	80	88			
				Cc1ccc(S(=O)(=O)n2c(-c3ccccc3)c(C#CCO)c3ccccc32)cc1	58				100	100	100	87	26	55	9	37			
4	39.5	78.4		C[C@@H]1O[C@@H](OCC#Cc2c(-c3ccccc3)[nH]c3ccccc23)CC[C@@H]1N	< 1	10.8	9.2	11.4	100	100	100	< 1	< 1				24	20.5	14.7
				C#CCO[C@H]1C[C@H](N)[C@H](O)[C@H](C)O1										109	96	101			
				C#CCO[C@H]1CC[C@H](N)[C@H](C)O1										107	99	112			
7.9	16.4	79.9		C[C@@H]1O[C@@H](OCC#Cc2c(-c3ccccc3)sc3ccccc23)CC[C@@H]1N	< 1	7.1	5.9	8.8	100	100	100	< 1	< 1				> 25	18.1	9.8
				Cc1ccc(S(=O)(=O)n2c(-c3ccccc3)cc3ccccc32)cc1	54								39	71	12	37			
				c1ccc(-c2cc3ccccc3s2)cc1										113	81	88			
8.8	7.1	76.7		C[C@@H]1O[C@@H](OCC#Cc2c(-c3ccccc3)[nH]c3ccccc23)C[C@H](N)[C@@H]1O	< 1	15.9	14	12.9	100	100	100	< 1	< 1						
